B1: tRNA (parent)
chain: GUUCCGUUGGCGUAAUGGUAACGCGUCUCCCUCCUAAGGAGAAGACUGCGGGUUCGAGUCCCGUACGGAACG

Variants at the floor of the assay were thinned out. Some results are limits rather than exact numbers.

The data set covers variants of B1. As to the kind of experiment: yeast fitness relative to wild type (ratio to wild type); higher = fitter; tRNA-Arg(CCU), competitive growth, 37 C, YPD. Put shortly: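 The tRNA-Arg(CCU) gene variants were made by chemical synthesis with a 3% per-site mutation rate at 69 sites and inserted at the native genomic locus of Saccharomyces cerevisiae. After pooling, the strains were competed in YPD at 37°C for 24 hours in six parallel replicates. Gene amplicons from the start population and each end population were read by 100-nucleotide paired-end sequencing, and Darwinian fitness relative to wild type was taken from genotype frequency changes. Genotypes needed ≥ 100 starting reads, and estimates < 0.5 were set to 0.5.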
As to C33U C34G A45C C60A, the yeast fitness is at most 0.5.
Consider C4G U7C G41A A42C G50C A70G, for which the yeast fitness is at most 0.5.
In the case of U8A C24A G52C it was at most 0.5.
The result for U26C U59G reads 0.862.
With U8C A14G A20U C30G A37G G44A, the yeast fitness was at most 0.5.
Consider G9C C22A C34A C55G A65G, for which the yeast fitness came to 0.526.
The result for U2G C46A reads 0.808.
In the case of U19C G48C A57G it was 0.565; in that of A37C A43C A65U, 0.537; in that of U2G A20G, 0.901.
The result for C11A A14U C24U C34G U35A A36C C61A reads at most 0.5; that for C27G G48A C60U, at most 0.5; that for G10C C29A G68C, at most 0.5.
As for C34U U47C A69U, the yeast fitness amounted to 0.506.
Turning to G6A A14C A37U A57C G67U, the yeast fitness was at most 0.5.
The result for C30G C31G C33G A37C G67C reads at most 0.5; that for C5G U19G C22U U32C G56A A65C, at most 0.5.
The result for C11U G25A A57U reads at most 0.5; that for G17C A65C, 0.67; that for C11G A45G C49U C55A, at most 0.5.
As to A20U U28A A69U, the yeast fitness was found to be 0.585.
The result for G17A A36G G44A U47C A70U reads at most 0.5; that for G6A G39A A65C, 0.605; that for U26A C49U A65G, at most 0.5.
On to U3G C5U U32C G41C C49U U59G, for which the yeast fitness is at most 0.5.
In the case of G23C C27G C61U C66U it was at most 0.5.
The result for C11U G63C reads 0.725; that for G10U C11G C24U C34U C46A, at most 0.5.
In the case of A40U A45U G48A C55U C66U it was at most 0.5; in that of A20C C31A A70U, at most 0.5; in that of C27G A36U, 0.666.
U28C C60U: the yeast fitness came to 0.73.
In the case of C4U C55A U64A A65U it was at most 0.5; in that of A21G C22U A70U, 0.619.
In the case of A37U A70C it was 0.917.
In the case of C5G G6C A37G G51C A57G it was at most 0.5; in that of G9A G18A C27U A42U, 0.652.
Consider C4G A14C C31U U35A U47G, for which the yeast fitness was at most 0.5.
In the case of U19C C22U G67A it was 0.772; in that of C11G U35A G63C, 0.602.
In the case of C11A A43U C46U U47G it was 0.565.
The result for U26A U54G reads 0.531; that for G9C A15G C27A C31G C61U, at most 0.5; that for C11U A20U C60U, at most 0.5.
Consider A21C A45U G52A C62A, for which the yeast fitness is at most 0.5.
The result for G6C C30U C61G reads at most 0.5; that for C46G G52A, 0.843; that for C5U A21U C29G G58C, at most 0.5.
Turning to U2A C33G C46A C66A, the yeast fitness is at most 0.5.
In the case of A45U C46G it was 0.739.
In the case of U54A U64C, the yeast fitness was found to be 0.683.
As to C4U A37C G50C, the yeast fitness is at most 0.5.
In the case of A14U G44A it was 0.582; in that of U16C C34G G38C C62G A69C, at most 0.5; in that of C4G A15C U19A, at most 0.5.
In the case of U3C A20U it was 0.866; in that of C4A U7A A14G G17C A36G C61U, at most 0.5; in that of C33G A42U A43U A65C G68C, 0.553.
The result for C5G C11G A15U A70U reads at most 0.5.
On to G10U U32A G38C U64C, for which the yeast fitness is at most 0.5.
In the case of G10C C33U G48C it was at most 0.5.
In the case of G9A C29A C34A G67C it was at most 0.5; in that of C24G G67C, 0.622; in that of A21U C33A C34G G51C, at most 0.5.
The result for C4G C22U U32C U64C reads at most 0.5; that for A36G C55U, 0.743.
C5A A14U A21C A43C: the yeast fitness was found to be 0.595.
In the case of A15U U32C G52C it was 0.539.
In the case of A21G C30A C33G U59A C66U it was 0.535; in that of C30G U59C A65U, 0.528.
The result for C5G C31U G63A reads 0.683.
Regarding U7G U16C C30A, the yeast fitness is at most 0.5.
The result for C4U C5U G9A G10A A15C C46A reads 0.619.
In the case of C5U G10C A21U C22U C24U U32C C46U C61G it was at most 0.5; in that of U13A U16A C31G C33U G38C G58C C66G, at most 0.5.
For G58A U59C, the yeast fitness is 0.971.
Regarding U3G U16G, the yeast fitness worked out at 1.02.
The result for C11U C24U C34G reads at most 0.5.
As to A21C C61U, the yeast fitness was 0.679.
The result for U32C C46G A57U reads 0.673; that for C5U C27A A42U G48A C49G C60A, 0.592.
In the case of U3A A45C C62G it was at most 0.5; in that of G6C U26C A37U A43U, at most 0.5; in that of G6C G17A A36U C46A U53C C66A, at most 0.5.
In the case of C24A U54A it was 0.634.
On to C11A C30A, for which the yeast fitness was determined as 0.523.
The result for C4U C22U C31U reads 0.645; that for C49U G51A, 0.737; that for U2A C5U G23A A37G, 0.689.
In the case of U13C G48C G50A it was at most 0.5.
The result for C4U U7C G23A A40U A42C reads at most 0.5.
Consider U7C A42C U53A, for which the yeast fitness is at most 0.5.
In the case of A14G A15G G44A it was at most 0.5.
In the case of G23C C46A G56A C62U it was 0.758; in that of U19G U47G G58C, at most 0.5.
As for U16A A21G C27G A57G, the yeast fitness is at most 0.5.
The result for C4A U19A A69C reads 0.602.
In the case of C4A A15C, the yeast fitness was 0.544.
In the case of A14G A57U it was 0.563.
The result for U3G C4G G6C C29A A36C C62U reads at most 0.5; that for G68A A69U, 0.791.
In the case of C30U G39A C61G C62G it was at most 0.5; in that of C11G U13G G63A, at most 0.5.
With A14C G17A G48C C55U G63U, the yeast fitness is at most 0.5.
The result for C46U G56A A70G reads 0.697; that for A20C A45U, 0.8; that for U3G C24U C31U G50U A69U, 0.56.
The result for A14C A21G C22U U47A G56A reads 0.622; that for U32G G38A, 0.586.
In the case of G48A C55U A69U it was 0.522; in that of G48C G67U A69C, 0.507; in that of U13C U16G G25C, at most 0.5.
On to C24U C60A, for which the yeast fitness is 0.527.
In the case of G12C A20C C31G G51C it was at most 0.5.
The result for G6A A21G U35C A70C reads at most 0.5; that for U8A C27A C49U A69U, at most 0.5.
The result for U2G C5U C31G reads 0.583; that for U3A C30G A57C G58C, at most 0.5.
As for A20G G41A C60G A65G, the yeast fitness stood at 0.585.
In the case of U2G U19A C46U it was at most 0.5; in that of C11U C31A, 0.725; in that of U2G C34U A57G, at most 0.5.
In the case of A15G G25A G38A it was at most 0.5.
The result for C24A C30U C62U reads 0.511; that for C49U U59A A65U, at most 0.5; that for A15G C24G, 0.586.
On to C29G A57U C60A, for which the yeast fitness was at most 0.5.
The result for G6A C27A C30U G41C A43U C49A G63U reads 0.54; that for C27U G51A U53A G63C, at most 0.5; that for C4A A14U A20C U28G U54C, at most 0.5.
Take C11A G41A A57C: the yeast fitness is at most 0.5.
The result for G17A A45U G52A C61U reads at most 0.5.
With U13A U54C C55U C62U G68C, the yeast fitness was determined as 0.686.
The result for U13C G50A reads 0.874; that for G9C C11G A57C A70C, at most 0.5; that for G9A C60U, 0.742.
In the case of C29A C31A A40C G44A U59A it was 0.682; in that of C5G A15U G58A G67A, 0.626.
On to C5G U35G C49A, for which the yeast fitness was at most 0.5.
In the case of G12C C31A it was 0.774; in that of G6A G58A, 0.902.
In the case of C5G C22A U26C C33G U35A it was at most 0.5.
The result for C24A A40G C49A reads at most 0.5; that for A21C G38C G44C, 0.544; that for C33G C66G, 0.604.
For C29G G68A, the yeast fitness was determined as 0.595.
The result for G25A C55U U59C A65C reads at most 0.5.
In the case of G10A G67C it was 0.819; in that of C31U U32A C61U, 0.627.
In the case of C55G C60U G68C it was at most 0.5.
On to U3A C31U G63C G67C A69U, for which the yeast fitness came to 0.558.
In the case of U8A A20C U35A G38C A69C it was 0.535; in that of C11U C30G G56C, at most 0.5.
The result for C5G G23A G44C G67U reads 0.589; that for C11U A42G C46G G56C A65C, at most 0.5.
For the variant G17C G23C C31G G50C C60A G63A, the yeast fitness was at most 0.5.
In the case of C22U U32G C34U A40G C49U C66U it was 0.552; in that of U19C C33U G41C, 0.583.
The result for G38C A45C U47C reads at most 0.5.
The result for G9C C30U U47A G67C reads 0.559; that for A15C A69U, 0.892; that for C5G C31U U32C U54G C55U C61U, at most 0.5.
Regarding A21U C31A G39C C62G G68A, the yeast fitness was at most 0.5.
In the case of U26A U28C C30G A37C it was at most 0.5.
In the case of C4U C30A U64C it was 0.92; in that of C5G C29U C30A C66U, 0.645.
In the case of G18A A37U G68C, the yeast fitness was 0.579.

The values are drawn from the RNAGym collection of RNA variant scans (doi:10.1126/science.aae0568).
